Where “and” joins values, the source holds several entries; their conditions need not be identical. Equal values may be shown once.

Data set [1] in a line: Tissue distribution analysis in mice. The data set is classed as in vivo. Conditions: mouse, colon, intravenous, 10 mg/kg. The gist of the method:
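Tissue homogenised with bead beating in dissociation solvent at five-fold tissue weight. 30 μL homogenate mixed with 30 μL acetonitrile and 140 μL internal standard, vortexed, and centrifuged at 3500 g for 10 min. Supernatant analysed by LC-MS against calibration curves made in spiked blank homogenate.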

Another data set concerns the target T1, GPX4 (Homo sapiens, UniProt P36969).
T1 sequence (P36969 1-197): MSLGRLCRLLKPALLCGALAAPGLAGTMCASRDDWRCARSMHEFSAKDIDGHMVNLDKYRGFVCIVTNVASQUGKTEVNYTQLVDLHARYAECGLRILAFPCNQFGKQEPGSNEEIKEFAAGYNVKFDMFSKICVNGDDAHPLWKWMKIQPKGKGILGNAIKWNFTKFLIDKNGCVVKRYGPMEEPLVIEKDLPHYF
As to the kind of experiment: Cellular thermal shift assay. The data set is classed as cell-based. Conditions: pancreatic cancer cells, 100 μM, 1 h. The gist of the method:
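MIA PaCa-2 or PANC-1 cells seeded at 3 × 10^6 per 10 cm dish, attached overnight, then exposed to 100 μM test compound or DMSO for 1 h. After heating, supernatants were resolved on 10% SDS gels and immunoblotted for GPX4. Bands were quantified to derive a GPX4 melting temperature.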

In data set [2] the test system is MIA PaCa-2 cells. The experiment in a line: Lipid ROS measurement. The data set is classed as cell-based. Conditions: 24 h treatment, BODIPY C11. In outline: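 After compound exposure, MIA PaCa-2 cells received 10 μM C11-BODIPY for 30 min at 37 °C. They were washed twice with DPBS and read in HBSS on a plate reader at Ex/Em 581/591 nm (reduced dye) and 488/510 nm (oxidized dye). The Texas Red/FITC emission ratio was calculated; significance by unpaired Student's t-test.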

In data set [3] the test system is MIA PaCa-2 cells. As to the kind of experiment: Cellular ROS measurement. The data set is classed as cell-based. The settings on record: for Cellular ROS: MIA PaCa-2 cells, 0-4 h, 30 min. In outline: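 MIA PaCa-2 cells (RPMI 1640, 10% FBS, 37 °C, 5% CO2) seeded at 1.8 × 10^4 cells/well and attached overnight. Cells loaded with 10 μM CM-H2DCFDA in HBSS for 40 min at 37 °C, then washed twice with DPBS. Test compound added in HBSS at set concentrations. Fluorescence read at Ex 483/Em 530 nm over time. TBHP served as positive control.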

A short description of a further data set: PK study in CD-1 mice. The data set is classed as in vivo. The settings on record: for Concentration at 7 h in mouse plasma, IP: IP 10 mg/kg, 10 mg/kg; for Concentration at 7 h in mouse plasma, IP / Concentration at 7 h in mouse plasma, PO: n=2, individual values; for Survival of mice after IV injection: IV 10 mg/kg; for Concentration at 7 h in mouse plasma, PO: PO 20 mg/kg, 20 mg/kg. The gist of the method:
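CD-1 mice dosed IP (10 mg/kg), PO (20 mg/kg) or IV (10 mg/kg). Blood drawn at 0.5, 2, 4 and 7 h using heparinized calibrated pipettes and centrifuged at 15,000 rpm for 10 min. Plasma collected, frozen at −80 °C, and assayed by LC-MS/MS.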

The test system of the next data set is LRPPRC and PNPT1. The experiment in a line: Immunoblot of LRPPRC and PNPT1 expression. The data set is classed as cell-based. Conditions: MIA PaCa-2 cells, 3 × IC50, 4 h. The gist of the method:
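Cells seeded at 3.5 × 10^5 per 6-well were treated for 1 h or 4 h (H2O2 comparator 150 μM). Lysis was in RIPA with protease/phosphatase inhibitors, then sonication and BCA. 25 μg protein was run on 10% SDS-PAGE and transferred to PVDF. Blocking: 5% milk. Primary antibodies 1:500–1:1000 overnight at 4 °C, Dylight 800 secondary 1:6000 for 1 h. Infrared imaging; band densities normalized to loading controls.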
Background: Immunoblotting shows a protein as a band on a membrane.

The test system of data set [4] is mouse colon cancer cell line CT-26. As to the kind of experiment: CT-26 subcutaneous tumor study in Balb/c mice. The data set is classed as in vivo. Conditions: n=5, preliminary study.
The subject of another data set is GSH/GSSG ratio. The experiment in a line: GSH/GSSG-Glo assay. Format: cell-based. Conditions: MIA PaCa-2 cells, 2 h and 4 h treatment. In outline: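 Luminescent GSH/GSSG-Glo kit. 15,000–20,000 cells/well attached overnight, then were treated. Medium was removed and cells were lysed in Total or Oxidized Glutathione Reagent (5 min shaking). Luciferin Generation Reagent was added for 30 min at room temperature, then Detection Reagent; luminescence was read after 15 min equilibration. Ratio from net RLU = (total glutathione − GSSG)/(GSSG/2).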

In the next data set the test system is STAT3. The experiment in a line: Immunoblot of STAT3 phosphorylation and pH2AX. Conditions: MIA PaCa-2 and PANC-1 cells, 4 h. The data set is classed as cell-based. In outline:
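Cells seeded at 3.5 × 10^5/well (6-well) and treated 4 h at indicated concentrations. Lysed in RIPA with protease and phosphatase inhibitors, sonicated and centrifuged. 25 μg protein run on 10% SDS-PAGE and transferred to PVDF. Blocked in 5% milk; primary antibodies (STAT3, pSTAT3, pH2AX, GAPDH; 1:500–1:1000) overnight at 4 °C; infrared secondary 1:6000, 1 h RT. Signals normalised to loading control.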

Another data set has as its system pancreatic cancer cells. As to the kind of experiment: Colony formation assay, drug combinations. Format: cell-based. In outline: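 Cells seeded in 96-well plates: 300/well for MIA PaCa-2, 600/well for PANC-1 and BxPC-3; attached overnight. Partner drug added 1 h before test compound, with continuous exposure. Incubation ran 7–9 days, until control wells were 80–90% confluent. Stained with 0.05% crystal violet for 30 min, washed, dried and imaged. Synergy scored with HSA and Bliss models.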

Data set [5] relates to PANC-1 pancreatic cancer cells. As to the kind of experiment: MTT cytotoxicity assay in PANC-1 cells. The data set is classed as cell-based. Conditions: read-out: IC50 PANC-1, 72 h, mean ± sd, three independent experiments. The gist of the method: (§1)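 Cells kept in RPMI 1640 with 10% FBS, under 35 passages, mycoplasma-free. Seeded in 96-well plates and attached overnight. Exposed to test compound or DMSO for 72 h, then 0.3 mg/mL MTT for 3 h at 37 °C. Medium removed, formazan dissolved in DMSO with 15 min shaking, absorbance read at 570 nm. IC50 obtained by curve fitting; mean ± SD from at least three independent experiments.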

Data set [6] concerns MIA PaCa-2 pancreatic cancer cells. As to the kind of experiment: MTT cytotoxicity assay in MIA PaCa-2 cells. The data set is classed as cell-based. Conditions: read-out: IC50 MIA PaCa-2, 72 h, mean ± sd, three independent experiments. In outline: as §1
In general terms: Tetrazolium assays rely on reduction of a dye to a coloured formazan, in cell work by metabolically active cells.

For data set [7], the system named is BxPC-3 pancreatic cancer cells. As to the kind of experiment: MTT cytotoxicity assay in BxPC-3 cells. Format: cell-based. The settings on record: read-out: IC50 BxPC-3, 72 h, mean ± sd, three independent experiments. In outline: as §1

Compound `CC1=C(Nc2ccc(N3CCN(C)CC3)cc2)C(=O)c2cncnc2C1=O` [QD394-Me, 7-Methyl-6-((4-(4-methylpiperazin-1-yl)phenyl)amino)quinazoline-5,8-dione] showed a concentration at 1 h in data set [1] of approximately 300 ng/g. For the same compound, the “Effect on GPX4 protein stability (CETSA)” value on GPX4 was “destabilized GPX4 protein”. The “Lipid ROS (lipid peroxidation)” value in the data set with MIA PaCa-2 cells [2] is on record as “increased lipid ROS significantly in a dose-dependent manner”. Further, the “Cellular ROS” value in the data set with MIA PaCa-2 cells [3] is “significantly increased cellular ROS”. Besides, in the data set “PK study in CD-1 mice”, the “Concentration at 7 h in mouse plasma, IP” value is 6.7 ng/mL and 1.1 ng/mL; the “Concentration at 7 h in mouse plasma, PO” value amounted to 4.2 ng/mL. For the same compound, the “Survival of mice after IV injection” value in “PK study in CD-1 mice” (n=3) is recorded as “all three mice that received IV injections of QD394-Me survived”. The “Protein expression of LRPPRC and PNPT1” value with LRPPRC and PNPT1 is “significantly decreased protein expression of LRPPRC and PNPT1”. In data set [4] (CT-26, IV 10 mg/kg), the “Tumor shrinkage, QD394-Me IV group” value is given as “Three out of five mice displayed tumor shrinkage”.
For the compound `CC(=O)c1cc2c(o1)C(=O)c1ccccc1C2=O` [Napabucasin, reference compound], in the data set with LRPPRC and PNPT1, the “Protein expression of LRPPRC and PNPT1” value is “decreased the protein expression of these two genes”.
On to `CN1CCN(c2ccc(NC3=CC(=O)c4ncncc4C3=O)cc2)CC1` [QD394, 6-(4-(4-Methylpiperazin-1-yl)phenylamino)quinazoline-5,8-dione], for which, in the data set on GSH/GSSG ratio, the GSH/GSSG ratio entry was “significantly decreased the GSH/GSSG ratio”. The “Effect on GPX4 protein stability (CETSA)” value on GPX4 is recorded as “destabilized GPX4 protein”. In the data set with MIA PaCa-2 cells [2], the “Lipid ROS (lipid peroxidation)” value is reported as “significantly increased lipid ROS in a dose-dependent manner”. Besides, the “Cellular ROS” value in the data set on MIA PaCa-2 cells [3] was “time-dependent cellular ROS accumulation”. Also, the “Intracellular ROS level among analogs” value in the data set on MIA PaCa-2 cells [3] (after 1 h compound treatment) was “highest level of intracellular ROS”. Further, in the data set “PK study in CD-1 mice”, the “Concentration at 7 h in mouse plasma, IP” value is reported as 5.0 ng/mL; the “Concentration at 7 h in mouse plasma, PO” value was 23.3 ng/mL and 25.8 ng/mL. Moreover, the “Survival of mice after IV injection” value in “PK study in CD-1 mice” (n=3, 10 mg/kg) is “two out of three mice administered with QD394 via IV injection died and 2 out of 3 mice died”. Also, the “Protein expression of LRPPRC and PNPT1” value with LRPPRC and PNPT1 was “significantly decreased their expression at 4 h”. In addition, the “Tumor shrinkage, QD394 IP group” value in data set [4] (CT-26, IP 20 mg/kg) is “Three out of five mice displayed tumor shrinkage”. Moreover, in the data set on STAT3, the “Phosphorylation of H2AX (DNA damage biomarker)” value is given as “increased the phosphorylation of H2AX” and the “Phosphorylation of STAT3” value was “inhibited the phosphorylation of STAT3”. The Combination with napabucasin result in the data set with pancreatic cancer cells (MIA PaCa-2 and PANC-1 cells) is “synergism”. Moreover, in the data set with pancreatic cancer cells (pancreatic cancer cells), the “Combination with As2O3” value is “sensitizes cells to As2O3” and the Combination with olaparib result is on record as “synergistic effects”.
On to “6-(9H-Fluoren-4-ylamino)quinazoline-5,8-dione [QD390]”, for which the IC50 (in general, the concentration at which inhibition is half-maximal) in [5] was found to be 4.7 ± 1.5 µM; in [6], 3.1 ± 1.5 µM; in [7], 4.5 ± 0.6 µM.

The values are drawn from article PMC8082945 (Journal of medicinal chemistry, 2020).
